The source of these data is ChEMBL document CHEMBL1157960, “10-Phenyl-[12]-cytochalasins Z7, Z8, and Z9 from the marine-derived fungus Spicaria elegans” (J Nat Prod, 2006).

SMILES strings stand for the structures.

In test [1] the test system is P388. Description: Cytotoxicity against mouse P388 cells after 72 hrs by MTT method. The test is classed as functional, cell-based. The note with it: P388, 72 h. A digest of the protocol:
(§1)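 Cells kept in RPMI-1640 with 10% FBS at 37 °C under 5% CO2/95% air. Seeded at 5 × 10^4 cells/mL and held 24 h before compound was added in DMSO at various concentrations. Incubation then ran 72 h. MTT (5 mg/mL stock) was added for 4 h, formazan was dissolved in DMSO, and absorbance was read at 540 nm. Result reported as IC50.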
(Formazan colour is commonly taken as a measure of viable cells.)

The subject of test [2] is A549. Description: Cytotoxicity against human A549 cells after 72 hrs by MTT method. It counts as functional, cell-based. The conditions noted are these: A549, 72 h. In short, it runs like this: as §1

As to `CC1=C(C)[C@H]2[C@H](Cc3ccccc3)NC(=O)[C@]23OC(=O)/C=C/[C@@](C)(O)C[C@@H](C)C/C=C/[C@H]3[C@@H]1O` [CYTOCHALASIN Z9], the figures for the IC50 in test [1] and in test [2] were 99 µM and 8.7 µM, respectively.
Turning to `C[C@H]1C/C=C/[C@H]2[C@@H]3O[C@]3(C)[C@@H](C)[C@H]3[C@H](Cc4ccccc4)NC(=O)[C@]32OC(=O)O/C=C/[C@@](C)(O)C1=O` [CYTOCHALASIN E], the values for the half-maximal inhibitory concentration (IC50) in test [1] and in test [2] were 0.093 µM and 0.0062 µM, respectively.
On the same counts, the results for `C=C1[C@@H](C)[C@H]2[C@H](Cc3ccccc3)NC(=O)[C@]23OC(=O)/C=C/[C@H](C)[C@H](O)[C@@H](C)C/C=C/[C@H]3[C@@H]1O` are 75 µM and 8.8 µM.
The matching figures for `CC1=C(C)[C@H]2[C@H](Cc3ccccc3)NC(=O)[C@]23OC(=O)O/C=C/[C@@](C)(O)C(=O)[C@@H](C)C/C=C/[C@H]3[C@@H]1O` [CYTOCHALASIN K]: 89 µM and 8.4 µM.
Regarding `CC1=C(C)[C@H]2[C@H](Cc3ccccc3)NC(=O)[C@]23OC(=O)/C=C/[C@H](C)[C@H](O)[C@@H](C)C/C=C/[C@H]3[C@@H]1O`, the IC50 (as a rule, the midpoint of a concentration-inhibition curve) is 56 µM in test [1] and 21 µM in test [2].
